Data set [1] concerns Rattus norvegicus. The data set is described as follows: Blood pressure lowering activity in renal hypertensive rats after peroral administration. The data set is classed as functional. In outline: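 Conscious male Sprague-Dawley CD rats, six days after left renal artery ligation and with jugular and carotid cannulae, were dosed by oral gavage at 1-100 mg/kg (4-6 rats/dose). Mean arterial pressure was monitored for 3 h.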

The subject of data set [2] is Rattus norvegicus. Put plainly: Blood pressure lowering activity in renal hypertensive rats after intravenous administration. The data set is classed as functional. In short, it runs like this:
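Male Sprague-Dawley CD rats had the left renal artery ligated under hexobarbital (100 mg/kg ip). Six days later the jugular vein and carotid artery were cannulated under hexobarbital (90 mg/kg ip). Compound was given intravenously to the conscious hypertensive rats while mean arterial pressure was recorded.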

In data set [3] the target is T1, Angiotensin II receptor (Rattus norvegicus, UniProt P29089+P25095+P35351).
T1 sequence (P29089 whole entry): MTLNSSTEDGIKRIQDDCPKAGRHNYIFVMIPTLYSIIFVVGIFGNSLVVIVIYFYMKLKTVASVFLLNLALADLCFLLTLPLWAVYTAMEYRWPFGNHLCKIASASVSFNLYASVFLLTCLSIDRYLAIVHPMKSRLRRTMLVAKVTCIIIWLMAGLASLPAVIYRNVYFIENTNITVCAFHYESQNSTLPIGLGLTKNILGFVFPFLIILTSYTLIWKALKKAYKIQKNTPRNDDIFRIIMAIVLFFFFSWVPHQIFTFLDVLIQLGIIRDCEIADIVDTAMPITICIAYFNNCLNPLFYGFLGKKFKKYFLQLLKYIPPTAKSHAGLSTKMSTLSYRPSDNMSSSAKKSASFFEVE
T1 sequence (P25095 whole entry): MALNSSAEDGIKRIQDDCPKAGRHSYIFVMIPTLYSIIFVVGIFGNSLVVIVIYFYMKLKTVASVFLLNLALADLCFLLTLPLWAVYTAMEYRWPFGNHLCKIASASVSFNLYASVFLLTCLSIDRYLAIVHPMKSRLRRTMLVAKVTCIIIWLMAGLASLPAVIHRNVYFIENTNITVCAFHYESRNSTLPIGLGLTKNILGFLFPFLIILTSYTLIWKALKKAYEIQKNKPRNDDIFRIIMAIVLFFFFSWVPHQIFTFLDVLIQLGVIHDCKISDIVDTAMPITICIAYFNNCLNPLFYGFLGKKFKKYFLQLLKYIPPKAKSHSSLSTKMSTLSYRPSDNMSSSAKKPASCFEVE
T1 sequence (P35351 whole entry): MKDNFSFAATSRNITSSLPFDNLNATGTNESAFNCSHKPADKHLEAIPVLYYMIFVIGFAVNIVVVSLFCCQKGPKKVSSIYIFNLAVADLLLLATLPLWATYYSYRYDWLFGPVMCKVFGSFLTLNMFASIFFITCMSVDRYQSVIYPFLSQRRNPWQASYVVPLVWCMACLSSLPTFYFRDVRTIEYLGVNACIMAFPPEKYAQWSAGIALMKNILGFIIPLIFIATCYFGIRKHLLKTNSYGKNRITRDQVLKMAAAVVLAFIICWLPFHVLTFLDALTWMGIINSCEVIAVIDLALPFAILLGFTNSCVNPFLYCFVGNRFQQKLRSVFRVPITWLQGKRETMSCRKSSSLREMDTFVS
The data set is described as follows: Inhibition of radioligand [3H]angiotensin II binding to angiotensin II receptor of rat adrenal cortical membrane. In short, it runs like this:
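Rat adrenal cortical microsomes came from male Sprague-Dawley CD rats (300-400 g) and were prepared at 4 °C in sucrose/EDTA/Tris pH 7.4. Samples were filtered and counted, in duplicate. Specific binding was defined with 1 µM unlabeled AII. IC50 was taken from the linear portion of the displacement curve.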

Data set [4] in a line: Ionization constant for the compound. Format: physicochemical, Rattus norvegicus.

Each structure is given as a SMILES string.

As for `CCCCc1nc(Br)c(CO)n1Cc1ccc(-c2ccccc2-c2nn[nH]n2)cc1`, the Activity in data set [1] worked out at 3 mg/kg; in data set [2] it was 0.3 mg/kg.
Turning to `CCCCc1nc(Cl)c(CO)n1Cc1ccc(-c2ccccc2C(N)=O)cc1`, the IC50 in data set [3] worked out at 35 µM.
Take `CCCCc1nc(Br)c(CO)n1Cc1ccc(-c2ccccc2C(=O)O)cc1`: the Activity in data set [1] is 30 mg/kg; in data set [2], 3 mg/kg. In data set [3], this molecule registered an IC50 of 0.09 µM.
In the same order, the values of `CCCCc1nc(Cl)c(CO)n1Cc1ccc(-c2cccc(C)c2C(=O)O)cc1` are 10 mg/kg, 3 mg/kg and 1.9 µM.
In the same order, the values of `C=CCOC(=O)NCc1c(Cl)nc(CCCC)n1Cc1ccc(-c2ccccc2C(=O)O)cc1` are 100 mg/kg, 10 mg/kg and 0.39 µM.
The matching figures for `CCCCc1nc(Cl)c(C(=O)N(C)C)n1Cc1ccc(-c2ccccc2C(=O)O)cc1`: 10 mg/kg, 10 mg/kg and 1.3 µM.
Regarding `CCCCc1nc(Cl)c(CN)n1Cc1ccc(-c2ccccc2C(=O)O)cc1`, in data set [3], the IC50 worked out at 3.2 µM.
For `O=C(O)c1ccccc1-c1ccc(Cn2c(-c3ccccc3)nc(Cl)c2CO)cc1`, the figures for the Activity in data set [1] and in data set [2] were 100 mg/kg and 10 mg/kg, respectively.
For the molecule `CCCCc1nc(Cl)c(C(O)c2ccccc2)n1Cc1ccc(-c2ccccc2-c2nn[nH]n2)cc1` (configuration not stated), the figures for the Activity in data set [1] and in data set [2] were over 30 mg/kg and 3 mg/kg, respectively. The IC50 in data set [3] is 0.41 µM.
In the same order, the values of `CCCCc1nc(Cl)c(C(N)=O)n1Cc1ccc(-c2ccccc2C(=O)O)cc1` are 100 mg/kg, 10 mg/kg and 0.15 µM.
Take `CCCCc1nc(Cl)c(COC)n1Cc1ccc(-c2ccccc2-c2nn[nH]n2)cc1`: the Activity in data set [1] came to 3 mg/kg; in data set [2] it was 1 mg/kg. Also, the pKa in data set [4] was 6.
For `CCCCc1nc(Cl)c(CNC(=O)OC)n1Cc1ccc(-c2ccccc2-c2nn[nH]n2)cc1`, the Activity is over 10 mg/kg in data set [1] and 1 mg/kg in data set [2]. In data set [3], this molecule registered an IC50 of 0.06 µM.
In the same order, the values of `CCCCc1nc(I)c(CO)n1Cc1ccc(-c2ccccc2C(=O)O)cc1` are 100 mg/kg, 10 mg/kg and 0.061 µM.
`CCCCc1nc(Cl)c(COC)n1Cc1ccc(-c2ccccc2NS(=O)(=O)C(F)(F)F)cc1`: the Activity in data set [1] worked out at 100 mg/kg; in data set [2], 10 mg/kg. Moreover, the pKa in data set [4] came to 4.5.
In the case of `CCCCc1nc(Cl)c(COC)n1Cc1ccc(-c2ccccc2C(=O)O)cc1`, the Activity turned out to be 100 mg/kg in data set [1] and 10 mg/kg in data set [2]. The pKa in data set [4] was determined as 5.
Regarding `CCCCc1nc(I)c(CO)n1Cc1ccc(-c2ccccc2-c2nn[nH]n2)cc1`, the Activity in data set [1] is 10 mg/kg; in data set [2] it was 1 mg/kg.
In the same order, the values of `CCCCc1nc(Cl)c(CO)n1Cc1ccc(-c2cccc(C(=O)O)c2)cc1` are 100 mg/kg and 45 mg/kg.
`CCCCc1nc(Cl)c(CNC(=O)OC)n1Cc1ccc(-c2ccccc2C(=O)O)cc1`: the Activity amounted to 30 mg/kg in data set [1] and 3 mg/kg in data set [2]. Further, in data set [3], the half-maximal inhibitory concentration (IC50) is 0.25 µM.
In the same order, the values of `CCCCc1nc(Cl)c(C=O)n1Cc1ccc(-c2cccc(-c3nn[nH]n3)c2)cc1` are 30 mg/kg, over 10 mg/kg and over 1 µM.
The matching figures for `CCCc1nc(Cl)c(CO)n1Cc1ccc(-c2ccccc2C(=O)O)cc1`: 30 mg/kg, 3 mg/kg and 0.16 µM.
`CCCCc1nc(Cl)c(C=O)n1Cc1ccc(-c2ccccc2-c2nn[nH]n2)cc1`: the Activity in data set [1] was determined as 3 mg/kg; in data set [2], 0.3 mg/kg. The same molecule registered an IC50 in data set [3] of 0.02 µM.
In the same order, the values of `CCCCc1nc(Cl)c(/C=N/NS(=O)(=O)c2ccccc2)n1Cc1ccc(-c2ccccc2-c2nn[nH]n2)cc1` are 30 mg/kg, 3 mg/kg and 0.66 µM.
The matching figures for `CCCCc1nc(Cl)c(COC)n1Cc1ccc(-c2ccccc2Cc2nnn[nH]2)cc1`: 100 mg/kg, 10 mg/kg and 0.3 µM.
As to `CCCCc1nc(Cl)c(CO)n1Cc1ccc(-c2ccccc2-c2[nH]nnc2C#N)cc1`, the figures for the Activity in data set [1] and in data set [2] were over 10 mg/kg and over 1 mg/kg, respectively. The molecule further yielded an IC50 in data set [3] of 0.28 µM.
With `CCCCc1nc(Cl)c(CNC(=O)OC23C[C@H]4C[C@@H](C2)C[C@@H](C3)C4)n1Cc1ccc(-c2ccccc2C(=O)O)cc1`, the Activity in data set [1] worked out at 30 mg/kg; in data set [2], 3 mg/kg. In data set [3], this molecule showed an IC50 of 0.6 µM.
The matching figures for `CCCCc1nc(Cl)c(CNC(=O)OCC)n1Cc1ccc(-c2ccccc2C(=O)O)cc1`: 100 mg/kg, 10 mg/kg and 0.2 µM.
As to `CCCCc1nc(Cl)c(CO)n1Cc1ccc(-c2ccccc2-c2n[nH]c(C(F)(F)F)n2)cc1`, the Activity turned out to be 10 mg/kg in data set [1] and 1 mg/kg in data set [2]. This molecule also registered a concentration for half-maximal inhibition (IC50) in data set [3] of 0.37 µM.
The matching figures for `CCCCc1nc(Cl)c(C(=O)OC)n1Cc1ccc(-c2ccccc2C(=O)O)cc1`: 100 mg/kg, 10 mg/kg and 0.34 µM.
In the same order, the values of `CCCCc1nc(C(F)(F)F)c(CO)n1Cc1ccc(-c2ccccc2C(=O)O)cc1` are 30 mg/kg, 3 mg/kg and 0.062 µM.
On to `CCCCCc1nc(Cl)c(CO)n1Cc1ccc(-c2ccccc2C(=O)O)cc1`, for which the Activity in data set [1] came to 30 mg/kg; in data set [2] it was 3 mg/kg. Also, the concentration for half-maximal inhibition (IC50) in data set [3] worked out at 0.98 µM.
On to `CCCCc1nc(Cl)c(COC(C)=O)n1Cc1ccc(-c2ccccc2C(=O)O)cc1`, for which the values for the Activity in data set [1] and in data set [2] were 100 mg/kg and 10 mg/kg, respectively.
For the molecule `CCCCc1nc(Cl)c(/C=N/NC2=NCCN2)n1Cc1ccc(-c2ccccc2-c2nn[nH]n2)cc1`, the Activity in data set [1] is 30 mg/kg; in data set [2] it was 3 mg/kg. Further, the IC50 in data set [3] came to 0.29 µM.
Take `CCCCc1nc(Cl)c(CO)n1Cc1ccc(-c2ccccc2NS(=O)(=O)C(F)(F)F)cc1`: the values for the Activity in data set [1] and in data set [2] were 100 mg/kg and 10 mg/kg, respectively. The molecule further gave a pKa in data set [4] of 4.5.
On to `CCCCc1nc(Cl)c(CO)n1Cc1ccc(-c2c(OC)cccc2C(=O)O)cc1`, for which the Activity in data set [1] was 100 mg/kg; in data set [2], 10 mg/kg. For the same molecule, the IC50 in data set [3] was determined as 3 µM.
Molecule `CCCCc1nc(Cl)c(COC)n1Cc1ccc(-c2ccccc2C(=O)Nc2nn[nH]n2)cc1` yielded an Activity in data set [2] of 10 mg/kg.
As for `CCc1nc(Cl)c(CO)n1Cc1ccc(-c2ccccc2C(=O)O)cc1`, the Activity in data set [1] stood at 100 mg/kg; in data set [2], 10 mg/kg. The molecule also registered an IC50 in data set [3] of 1.7 µM.

By IC50 is commonly meant the concentration needed to halve the response being measured. Low readings indicate higher potency, high ones lower potency. As a reminder, the pKa is the pH at which an ionisable group is half protonated. Read a high pKa as a group that holds its proton tightly.

The values are drawn from ChEMBL document CHEMBL1125185, “Nonpeptide angiotensin II receptor antagonists: the discovery of a series of N-(biphenylylmethyl)imidazoles as potent, orally active antihypertensives” (J Med Chem, 1991).
